Measurements taken from ChEMBL document CHEMBL4689842, “EUbOPEN Chemogenomics Library wave 1” (2021).
“And” between values parts separate entries of the source, which are not always exact repeats. Equal values may be shown once.

How the values were obtained:
Format in all cases: toxicity, cell-based
Fibroblast [1] = assay: Incucyte cell viability with human fibroblast; details: 10 µM, compound concentration 10 uM; further: filed as whole numbers so only -1 and 0 and 1 occur
Fibroblast [2] = assay: Multiplex assay against human fibroblast; details: 10 µM, compound concentration 10 uM
Method in brief: (§1)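 Values for tubulin, mitochondrial-mass and membrane-permeability phenotypes are per cents of cells with healthy nuclei. These cells were identified by CellPathfinder machine-learning gating of live cells that had been stained at seeding with Hoechst33342, BioTracker Green Microtubule Cytoskeleton Dye, MitoTracker Red and Annexin V Alexa Fluor 680 and imaged on a CQ1 microscope at 37°C and 5% CO2 after compound addition. The gating first set Hoechst high-intensity objects apart from normal cells, then split normal cells into healthy, pyknosed or fragmented nuclei, and pyknosed cells into mitotic or apoptotic.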

U2OS = assay: Incucyte cell viability with U2OS; details: human, 10 µM, compound concentration 10 uM; further: filed as whole numbers so only -1 and 0 and 1 occur
HEK-293T = assay: Multiplex assay against HEK293T; details: human, 12 h, 10 µM, compound concentration 10 uM; method in brief: as §1
[3] = 0 h, replicate number 2, timepoint 0 hours
[4] = 6 h, replicate number 1, timepoint 6 hours
[5] = 12 h, replicate number 1, timepoint 12 hours
[6] = 18 h, replicate number 1, timepoint 18 hours
[7] = 24 h, replicate number 1, timepoint 24 hours

Compound: C[C@@H]1CN(c2cc(-c3nn(C)c4ccc(OC5(C)CC5)cc34)ncn2)C[C@H](C)O1 [MLi-2-NC]
- Growth Rate (Fibroblast [1]; [3]): 0
- Growth Rate (Fibroblast [1]; [4]): 0
- Growth Rate (Fibroblast [1]; 6 h, replicate number 2, timepoint 6 hours): 1
- Growth Rate (Fibroblast [1]; [5]): 1
- Growth Rate (Fibroblast [1]; [6]): 0
- Growth Rate (Fibroblast [1]; [7]): 0
- Population Apoptotic (%) (Fibroblast [2]; 12 h, replicate 1): 65% and 70%
- Population Fragmented Nuclei (%) (Fibroblast [2]; 12 h, replicate 1): 24% and 21%
- Population Healthy Nuclei (%) (Fibroblast [2]; 12 h, replicate 1): 59% and 61%
- Population Hoechst High Intensity Objects (%) (Fibroblast [2]; 12 h, replicate 1): 9% and 12%
- Population Mitochondria Different-Phenotype (%) (Fibroblast [2]; 12 h, replicate 1): 3%
- Population Mitotic Cells (%) (Fibroblast [2]; 12 h, replicate 1): 34% and 29%
- Population Normal (%) (Fibroblast [2]; 12 h, replicate 1): 90% and 87%
- Population Pyknosed Nuclei (%) (Fibroblast [2]; 12 h, replicate 1): 16%
- Total Cell Count (Fibroblast [2]; 12 h, replicate 1): 234 and 261
- Population Apoptotic (%) (Fibroblast [2]; 12 h, replicate 2): 42% and 50%
- Population Fragmented Nuclei (%) (Fibroblast [2]; 12 h, replicate 2): 44% and 53%
- Population Healthy Nuclei (%) (Fibroblast [2]; 12 h, replicate 2): 36% and 42%
- Population Hoechst High Intensity Objects (%) (Fibroblast [2]; 12 h, replicate 2): 32% and 43%
- Population Membrane Permeable-Phenotype (%) (Fibroblast [2]; 12 h, replicate 2): 21% and 15%
- Population Mitochondria Different-Phenotype (%) (Fibroblast [2]; 12 h, replicate 2): 7% and 10%
- Population Mitotic Cells (%) (Fibroblast [2]; 12 h, replicate 2): 57% and 50%
- Population Normal (%) (Fibroblast [2]; 12 h, replicate 2): 67% and 56%
- Population Tubulin-Different-Phenotype (%) (Fibroblast [2]; 12 h, replicate 2): 21% and 20%
- Total Cell Count (Fibroblast [2]; 12 h, replicate 2): 56 and 83
- Population Apoptotic (%) (Fibroblast [2]; 24 h, replicate 1): 45% and 61%
- Population Fragmented Nuclei (%) (Fibroblast [2]; 24 h, replicate 1): 25% and 27%
- Population Healthy Nuclei (%) (Fibroblast [2]; 24 h, replicate 1): 59% and 56%
- Population Hoechst High Intensity Objects (%) (Fibroblast [2]; 24 h, replicate 1): 12% and 11%
- Population Membrane Permeable-Phenotype (%) (Fibroblast [2]; 24 h, replicate 1): 9% and 7%
- Population Mitochondria Different-Phenotype (%) (Fibroblast [2]; 24 h, replicate 1): 3% and 9%
- Population Mitotic Cells (%) (Fibroblast [2]; 24 h, replicate 1): 54% and 38%
- Population Normal (%) (Fibroblast [2]; 24 h, replicate 1): 87% and 88%
- Population Pyknosed Nuclei (%) (Fibroblast [2]; 24 h, replicate 1): 14% and 16%
- Population Tubulin-Different-Phenotype (%) (Fibroblast [2]; 24 h, replicate 1): 8% and 22%
- Total Cell Count (Fibroblast [2]; 24 h, replicate 1): 282 and 230
- Population Apoptotic (%) (Fibroblast [2]; 24 h, replicate 2): 62% and 50%
- Population Fragmented Nuclei (%) (Fibroblast [2]; 24 h, replicate 2): 53% and 63%
- Population Healthy Nuclei (%) (Fibroblast [2]; 24 h, replicate 2): 21% and 28%
- Population Hoechst High Intensity Objects (%) (Fibroblast [2]; 24 h, replicate 2): 33% and 34%
- Population Membrane Permeable-Phenotype (%) (Fibroblast [2]; 24 h, replicate 2): 42% and 23%
- Population Mitotic Cells (%) (Fibroblast [2]; 24 h, replicate 2): 37% and 50%
- Population Normal (%) (Fibroblast [2]; 24 h, replicate 2): 66% and 65%
- Population Tubulin-Different-Phenotype (%) (Fibroblast [2]; 24 h, replicate 2): 42% and 30%
- Total Cell Count (Fibroblast [2]; 24 h, replicate 2): 48 and 70
- Growth Rate (U2OS; 0 h, replicate number 1, timepoint 0 hours): 1
- Growth Rate (U2OS; [3]): 0
- Growth Rate (U2OS; [4]): 1
- Growth Rate (U2OS; [5]): 1
- Growth Rate (U2OS; [6]): 0
- Growth Rate (U2OS; 18 h, replicate number 2, timepoint 18 hours): 1
- Growth Rate (U2OS; [7]): 0
- Growth Rate (U2OS; 24 h, replicate number 2, timepoint 24 hours): 1
- Population Apoptotic (%) (HEK-293T; replicate 1): 9% and 22%
- Population Fragmented Nuclei (%) (HEK-293T; replicate 1): 18% and 14%
- Population Healthy Nuclei (%) (HEK-293T; replicate 1): 55% and 62%
- Population Hoechst High Intensity Objects (%) (HEK-293T; replicate 1): 10% and 16%
- Population Membrane Permeable-Phenotype (%) (HEK-293T; replicate 1): 4% and 3%
- Population Mitochondria Different-Phenotype (%) (HEK-293T; replicate 1): 5% and 6%
- Population Mitotic Cells (%) (HEK-293T; replicate 1): 90% and 77%
- Population Normal (%) (HEK-293T; replicate 1): 89% and 83%
- Population Pyknosed Nuclei (%) (HEK-293T; replicate 1): 25% and 23%
- Total Cell Count (HEK-293T; replicate 1): 441 and 673
- Population Apoptotic (%) (HEK-293T; replicate 2): 6% and 12%
- Population Fragmented Nuclei (%) (HEK-293T; replicate 2): 7% and 4%
- Population Healthy Nuclei (%) (HEK-293T; replicate 2): 87% and 89%
- Population Hoechst High Intensity Objects (%) (HEK-293T; replicate 2): 2% and 3%
- Population Membrane Permeable-Phenotype (%) (HEK-293T; replicate 2): 2%
- Population Mitochondria Different-Phenotype (%) (HEK-293T; replicate 2): 8% and 14%
